Source: ChEMBL document CHEMBL1158460, “Heterobiaryl human immunodeficiency virus entry inhibitors” (J Med Chem, 2009)
pIC50: −log10 of the molar value.

Tests used:
[1] = tested on: Human immunodeficiency virus; test: Antiviral activity against HIV isolate 584.000 054 by replication assay; type: functional, organism-based; conditions: Human immunodeficiency virus 1, isolate 584.000 054
[2] = tested on: Human immunodeficiency virus; test: Antiviral activity against HIV isolate 584.000 030 by replication assay; type: functional, organism-based; conditions: Human immunodeficiency virus 1, isolate 584.000 030
[3] = tested on: Human immunodeficiency virus; test: Antiviral activity against HIV isolate 584.000 017 by replication assay; type: functional, organism-based; conditions: Human immunodeficiency virus 1, isolate 584.000 017
[4] = tested on: Human immunodeficiency virus; test: Antiviral activity against HIV isolate 584.000 058 by replication assay; type: functional, organism-based; conditions: Human immunodeficiency virus 1, isolate 584.000 058
[5] = tested on: Human immunodeficiency virus; test: Antiviral activity against HIV isolate 584.000 066 by replication assay; type: functional, organism-based; conditions: Human immunodeficiency virus 1, isolate 584.000 066
[6] = Cytotoxicity against human U87 cells coexpressing CD4, CxCR4 receptors after 72 hrs; type: cell-based, U-87MG ATCC; conditions: U87 cells coexpressing CD4 and CXCR4 receptors
[7] = tested on: Human immunodeficiency virus; test: Antiviral activity against HIV isolate 584.000 063 by replication assay; type: functional, organism-based; conditions: Human immunodeficiency virus 1, isolate 584.000 063
[8] = tested on: Human immunodeficiency virus; test: Antiviral activity against HIV isolate 584.000 220 by replication assay; type: functional, organism-based; conditions: Human immunodeficiency virus 1, isolate 584.000 220
[9] = tested on: Human immunodeficiency virus; test: Antiviral activity against HIV isolate 584.000 227 by replication assay; type: functional, organism-based; conditions: Human immunodeficiency virus 1, isolate 584.000 227
[10] = Inhibition of HIV1 3B recombinant gp120/sCD4 binding interaction by ELISA
Procedure, shortened: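 Competitive ELISA of soluble CD4 binding to gp120 from HIV IIIB. Bound CD4 was detected with an anti-CD4 monoclonal antibody, then a peroxidase-labelled anti-mouse antibody. The read-out was the 50% inhibitory dose.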

[11] = tested on: Human immunodeficiency virus; test: Antiviral activity against HIV isolate 589.000 033 by replication assay; type: functional, organism-based; conditions: Human immunodeficiency virus 1, isolate 589.000 033
[12] = tested on: Human immunodeficiency virus; test: Antiviral activity against HIV isolate 584.000 031 by replication assay; type: functional, organism-based; conditions: Human immunodeficiency virus 1, isolate 584.000 031
[13] = tested on: Human immunodeficiency virus 1; test: Antiviral activity against HIV1 expressed in 293T cells assessed as protection against viral M33 envelope infection in human U87 cells coexpressing CD4, CCR5 receptors after 72 hrs by luciferase reporter gene pseudoviral assay; type: functional, organism-based; conditions: Human immunodeficiency virus 1, HEK-293T
Procedure, shortened: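 Pseudovirions carry an R5-using envelope cloned from a primary virus isolate. Anti-HIV-1 activity was taken as the 50% inhibitory dose against these pseudovirions.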

[14] = tested on: Human immunodeficiency virus; test: Antiviral activity against HIV isolate 584.000 060 by replication assay; type: functional, organism-based; conditions: Human immunodeficiency virus 1, isolate 584.000 060
[15] = tested on: Human immunodeficiency virus; test: Antiviral activity against HIV isolate 584.000.098 by replication assay; type: functional, organism-based; conditions: Human immunodeficiency virus 1, isolate 584.000.098

| Structure (SMILES) | pIC50 [10] | pIC50 [13] | CC50 at 72 h [6] | also measured |
| --- | --- | --- | --- | --- |
| Cc1ccc(-c2ccc(C(=O)C(=O)N3CCN(C(=O)c4ccccc4)C[C@H]3C)cc2)o1 | < 5.00 | 5.55 | > 40000 nM | – |
| C[C@@H]1CN(C(=O)c2ccccc2)CCN1C(=O)C(=O)c1ccc(-c2cc[nH]n2)cc1O | < 5.00 | 5.66 | > 40000 nM | – |
| C[C@@H]1CN(C(=O)c2ccccc2)CCN1C(=O)C(=O)c1ccc(N2CCCC2)cc1 | < 5.00 | 5.17 | > 40000 nM | – |
| C[C@@H]1CN(C(=O)c2ccccc2)CCN1C(=O)C(=O)c1ccc(-c2ncccc2F)cc1 | – | 5.70 | > 40000 nM | – |
| C[C@@H]1CN(C(=O)c2ccccc2)CCN1C(=O)C(=O)c1ccc(-c2cc[nH]n2)nc1 | < 5.00 | 6.00 | > 40000 nM | – |
| Cc1nc(-c2ccc(C(=O)C(=O)N3CCN(C(=O)c4ccccc4)C[C@H]3C)cc2)cs1 | – | 5.27 | > 40000 nM | – |
| C[C@@H]1CN(C(=O)c2ccccc2)CCN1C(=O)C(=O)c1ccc(N2CCOC2=O)cc1 | < 5.00 | 4.92 | > 40000 nM | – |
| Cc1cc(-c2ccc(C(=O)C(=O)N3CCN(C(=O)c4ccccc4)C[C@H]3C)c(O)c2)on1 | < 5.00 | 5.14 | > 40000 nM | – |
| CNc1cc(-c2cc[nH]n2)ccc1C(=O)C(=O)N1CCN(C(=O)c2ccccc2)C[C@H]1C | – | < 5.00 | > 40000 nM | – |
| C[C@@H]1CN(C(=O)c2ccccc2)CCN1C(=O)C(=O)c1cccc(-c2ccccn2)c1 | – | 4.64 | > 40000 nM | – |
| Cc1cc(-c2cc[nH]n2)ccc1C(=O)C(=O)N1CCN(C(=O)c2ccccc2)C[C@H]1C | < 5.00 | 5.96 | > 40000 nM | – |
| C[C@@H]1CN(C(=O)c2ccccc2)CCN1C(=O)C(=O)c1ccc(-c2ccccn2)s1 | – | 4.89 | > 40000 nM | – |
| CC1CN(C(=O)c2ccccc2)CCN1C(=O)C(=O)c1ccc(-c2ccn(C)n2)cc1 (racemic) | – | 5.74 | > 40000 nM | – |
| C[C@@H]1CN(C(=O)c2ccccc2)CCN1S(=O)(=O)c1ccc(-c2ccccn2)s1 | – | 5.27 | > 40000 nM | – |
| CC(=O)c1ccc(-c2ccc(C(=O)C(=O)N3CCN(C(=O)c4ccccc4)C[C@H]3C)cc2)s1 | – | 5.80 | > 40000 nM | – |
| C[C@@H]1CN(C(=O)c2ccccc2)CCN1S(=O)(=O)c1ccc(-c2cnco2)s1 | – | 5.92 | > 40000 nM | – |
| C[C@@H]1CN(C(=O)c2ccccc2)CCN1C(=O)C(=O)c1ccc(-n2cccn2)cc1 | < 5.12 | 5.92 | > 40000 nM | – |
| C[C@@H]1CN(C(=O)c2ccccc2)CCN1C(=O)C(=O)c1ccc(-c2ccncc2)cc1 | – | 5.60 | > 40000 nM | – |
| CC1CN(C(=O)c2ccccc2)CCN1C(=O)C(=O)c1ccc(-c2cc(N)ncn2)cc1 (racemic) | – | 5.85 | > 40000 nM | – |

Compounds with a higher pIC50 [13], results first:

| pIC50 [10] | pIC50 [13] | Structure (SMILES) | CC50 at 72 h [6] | also measured |
| --- | --- | --- | --- | --- |
| 6.03 | 8.10 | COc1ccnc2[nH]cc(C(=O)C(=O)N3CCN(C(=O)c4ccccc4)C[C@H]3C)c12 | > 40000 nM | pIC50 [1]: 5.26; pIC50 [2]: 7.54; pIC50 [3]: < 5.00; pIC50 [4]: 7.42; pIC50 [5]: 6.72; pIC50 [7]: 7.34; pIC50 [8]: 8.30; pIC50 [9]: 6.37; pIC50 [11]: 7.57; pIC50 [12]: 5.10; pIC50 [14]: 7.62; pIC50 [15]: 6.40 |
| 6.63 | > 8.30 | C[C@@H]1CN(C(=O)c2ccccc2)CCN1C(=O)C(=O)c1ccc(-c2cnco2)c(Cl)c1 | > 40000 nM | – |
| 5.60 | 7.25 | COc1cc(C(=O)C(=O)N2CCN(C(=O)c3ccccc3)C[C@H]2C)ccc1-c1cc[nH]n1 | > 40000 nM | – |
| – | 6.60 | C[C@@H]1CN(C(=O)c2ccccc2)CCN1C(=O)C(=O)c1ccc(-c2cnco2)cc1 | > 40000 nM | – |
| 5.62 | 7.59 | COc1ncc(OC)c2c(C(=O)C(=O)N3CCN(C(=O)c4ccccc4)CC3)c[nH]c12 | > 40000 nM | pIC50 [1]: 5.15; pIC50 [2]: 7.52; pIC50 [3]: < 5.00; pIC50 [4]: 7.22; pIC50 [5]: 7.96; pIC50 [7]: 7.77; pIC50 [8]: 8.40; pIC50 [9]: 7.66; pIC50 [11]: 7.47; pIC50 [12]: 6.62; pIC50 [14]: 7.85; pIC50 [15]: 6.37 |
| 5.21 | 6.06 | CC1CN(C(=O)c2ccccc2)CCN1C(=O)C(=O)c1ccc(-n2nccn2)cc1 (racemic) | > 40000 nM | – |
| 6.67 | 8.15 | COc1cnc(-n2ccnn2)c2[nH]cc(S(=O)(=O)N3CCN(C(=O)c4ccccc4)C[C@H]3C)c12 | > 40000 nM | – |
| 5.62 | 6.80 | CC1CN(C(=O)c2ccccc2)CCN1C(=O)C(=O)c1ccc(-c2cc[nH]n2)cc1 (racemic) | > 40000 nM | – |
| < 5.00 | 6.03 | CC1CN(C(=O)c2ccccc2)CCN1C(=O)C(=O)c1ccc(-n2cncn2)cc1 (racemic) | > 40000 nM | – |
| < 5.00 | 6.20 | C[C@@H]1CN(C(=O)c2ccccc2)CCN1C(=O)C(=O)c1ccc(-c2nccs2)cc1 | > 40000 nM | – |
| 6.17 | 7.46 | Cc1cc(C(=O)C(=O)N2CCN(C(=O)c3ccccc3)C[C@H]2C)ccc1-c1cc[nH]n1 | > 40000 nM | – |
| 6.11 | 7.30 | COc1cc(C(=O)C(=O)N2CCN(C(=O)c3ccccc3)C[C@H]2C)ccc1-c1cnco1 | > 40000 nM | – |
| < 5.00 | 6.89 | Cc1cc(-c2ccc(C(=O)C(=O)N3CCN(C(=O)c4ccccc4)C[C@H]3C)cc2F)on1 | > 40000 nM | – |
| < 5.00 | 6.08 | COc1cc(C(=O)C(=O)N2CCN(C(=O)c3ccccc3)C[C@H]2C)ccc1-c1cc(C)no1 | > 40000 nM | – |
| – | 6.27 | C[C@@H]1CN(C(=O)c2ccccc2)CCN1C(=O)C(=O)c1ccc(-c2ccsc2)cc1 | > 40000 nM | – |
| < 5.00 | 6.48 | Cc1cc(-c2ccc(C(=O)C(=O)N3CCN(C(=O)c4ccccc4)C[C@H]3C)cc2)on1 | > 40000 nM | – |
| 6.64 | > 8.30 | COc1cc(-c2cc(C)no2)ccc1C(=O)C(=O)N1CCN(C(=O)c2ccccc2)C[C@H]1C | > 40000 nM | pIC50 [1]: 5.45; pIC50 [2]: 7.89; pIC50 [3]: < 5.00; pIC50 [4]: 7.66; pIC50 [5]: 6.56; pIC50 [7]: 7.60; pIC50 [8]: 8.52; pIC50 [9]: 5.74; pIC50 [11]: 7.96; pIC50 [12]: 5.05; pIC50 [14]: 7.77; pIC50 [15]: 6.52 |
| – | 6.49 | C[C@@H]1CN(C(=O)c2ccccc2)CCN1C(=O)C(=O)c1ccc(-c2cncs2)cc1 | > 40000 nM | – |
| – | 6.96 | CC1CN(C(=O)c2ccccc2)CCN1C(=O)C(=O)c1ccc(-c2cnn(C)c2)cc1 (racemic) | > 40000 nM | – |
| 5.34 | 6.60 | C[C@@H]1CN(C(=O)c2ccccc2)CCN1C(=O)C(=O)c1ccc(-c2ccn[nH]2)cc1Cl | > 40000 nM | – |
| – | 6.04 | CC(=O)c1cc(-c2ccc(C(=O)C(=O)N3CCN(C(=O)c4ccccc4)CC3C)cc2)cs1 (racemic) | > 40000 nM | – |
| 5.96 | 7.34 | C[C@@H]1CN(C(=O)c2ccccc2)CCN1C(=O)C(=O)c1ccc(-c2cc[nH]n2)cc1F | > 40000 nM | – |
| – | 6.38 | C[C@@H]1CN(C(=O)c2ccccc2)CCN1C(=O)C(=O)c1ccc(-c2cscn2)cc1 | > 40000 nM | – |
| 5.23 | 7.11 | C[C@@H]1CN(C(=O)c2ccccc2)CCN1C(=O)C(=O)c1ccc(-c2cc[nH]n2)cc1N | > 40000 nM | – |
| 6.25 | > 8.30 | COc1cc(-c2ccn[nH]2)ccc1C(=O)C(=O)N1CCN(C(=O)c2ccccc2)C[C@H]1C | > 40000 nM | – |
| – | 6.36 | C[C@@H]1CN(C(=O)c2ccccc2)CCN1C(=O)C(=O)c1ccc(-c2cccs2)cc1 | > 40000 nM | – |
